# Measurements reported in ChEMBL document CHEMBL1153004, “Bis-14-membered ring diketal diamines: synthesis and evaluation of their anti-HIV and anti-tumoral activities” (Eur J Med Chem, 2009).
# Tests used:
# [1] = test system: Human immunodeficiency virus 1; assay: Antiviral activity against HIV1 3B in human MT4 cells assessed as inhibition of viral replication; assay type: functional, organism-based; details: Human immunodeficiency virus 1, 3B
# How it was run: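 MT-4 cells in RPMI 1640 with 10% FCS at 37 °C, 5% CO2, infected with HIV-1 IIIB at 5 TCID50. After 30 min adsorption, cells were washed and resuspended at 10^5 cells/mL with serial compound dilutions. Inhibition of virus-induced cytopathogenicity was read after 5 days. IC50 came from a median-effect plot; mean of 2 experiments.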
# [2] = Cytotoxicity against human MT4 cells by MTT assay; assay type: cell-based
# How it was run: (§1)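 Uninfected cells were incubated in parallel with a range of compound concentrations. Viability was read by MTT reduction to formazan, OD 540 nm. CC50 was calculated with the same median-effect program used for IC50. Mean of 2 separate experiments.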
# [3] = test system: Human immunodeficiency virus 1; assay: Antiviral activity against HIV1 LAI in human CEM-SS cells assessed as inhibition of viral replication; assay type: functional, organism-based; details: Human immunodeficiency virus 1, LAI
# How it was run: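 CEM-SS cells in RPMI 1640 with 10% FCS at 37 °C, 5% CO2, infected with HIV-1 LAI at 20 TCID50. After 30 min adsorption, cells were washed and resuspended at 10^5 cells/mL with serial compound dilutions. After 5 days, reverse transcriptase activity of released virus particles was measured. IC50 came from a median-effect plot; mean of 2 experiments.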
# [4] = Cytotoxicity against human CEM-SS cells by MTT assay; assay type: cell-based; how it was run: as §1
# KB [5] = assay: Antiproliferative activity against human KB cells at 10 uM after 3 hrs by MTS assay; assay type: functional
# How it was run: (§2)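 Medium was DMEM-Glutamax for KB and HepG2 and RPMI 1640 for the other lines, each with 10% FCS, at 37 °C, 5% CO2. Cells were seeded at 500–800 per well and left to adhere for 24 h. Compounds in DMSO were added at 10^-5 M final, with 3 h exposure. Readout was MTS absorbance versus control wells after blank subtraction; triplicate.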
# SF-268 = assay: Antiproliferative activity against human SF268 cells at 10 uM after 3 hrs by MTS assay; assay type: functional; details: SF-268, 3 h; how it was run: as §2
# HL-60 [6] = assay: Antiproliferative activity against human HL60 cells at 10 uM after 3 hrs by MTS assay; assay type: functional; details: HL-60, 3 h; how it was run: as §2
# MCF7 [7] = assay: Antiproliferative activity against human MCF7 cells at 10 uM after 3 hrs by MTS assay; assay type: functional; details: MCF7, 3 h; how it was run: as §2
# MCF7 [8] = assay: Antiproliferative activity against human multidrug-resistant MCF7 cells at 10 uM after 3 hrs by MTS assay; assay type: functional; details: MCF7, 3 h; how it was run: as §2
# HCT-116 [9] = assay: Antiproliferative activity against human HCT116 cells at 10 uM after 3 hrs by MTS assay; assay type: functional; details: HCT-116, 3 h; how it was run: as §2
# A549 = assay: Antiproliferative activity against human A549 cells at 10 uM after 3 hrs by MTS assay; assay type: functional; details: A549, 3 h; how it was run: as §2
# PC-3 [10] = assay: Antiproliferative activity against human PC3 cells at 10 uM after 3 hrs by MTS assay; assay type: functional; details: PC-3, 3 h; how it was run: as §2
# SK-OV-3 = assay: Antiproliferative activity against human SKOV3 cells at 10 uM after 3 hrs by MTS assay; assay type: functional; details: SK-OV-3, 3 h; how it was run: as §2
# HepG2 = assay: Antiproliferative activity against human HepG2 cells at 10 uM after 3 hrs by MTS assay; assay type: functional; details: HepG2, 3 h; how it was run: as §2
# KB [11] = assay: Cytotoxicity against human KB cells after 3 hrs by MTS assay; assay type: functional, cell-based; how it was run: as §2
# HL-60 [12] = assay: Cytotoxicity against human HL60 cells after 3 hrs by MTS assay; assay type: functional, cell-based; details: HL-60, 3 h; how it was run: as §2
# MCF7 [13] = assay: Cytotoxicity against human MCF7 cells after 3 hrs by MTS assay; assay type: functional, cell-based; details: MCF7, 3 h; how it was run: as §2
# HCT-116 [14] = assay: Cytotoxicity against human HCT116 cells after 3 hrs by MTS assay; assay type: functional, cell-based; details: HCT-116, 3 h; how it was run: as §2
# PC-3 [15] = assay: Cytotoxicity against human PC3 cells after 3 hrs by MTS assay; assay type: functional, cell-based; details: PC-3, 3 h; how it was run: as §2
SMILES,IC50 [1] [µM],CC50 [2] [µM],IC50 [3] [µM],CC50 [4] [µM],inhibition at 10 µM (KB [5]) [%],inhibition at 10 µM (SF-268) [%],inhibition at 10 µM (HL-60 [6]) [%],inhibition at 10 µM (MCF7 [7]) [%],inhibition at 10 µM (MCF7 [8]) [%],inhibition at 10 µM (HCT-116 [9]) [%],inhibition at 10 µM (A549) [%],inhibition at 10 µM (PC-3 [10]) [%],inhibition at 10 µM (SK-OV-3) [%],inhibition at 10 µM (HepG2) [%],IC50 (KB [11]) [µM],IC50 (HL-60 [12]) [µM],IC50 (MCF7 [13]) [µM],IC50 (HCT-116 [14]) [µM],IC50 (PC-3 [15]) [µM]
CO[C@@H]1CCN(Cc2ccc(CN3CC[C@@H](OC)OC[C@@H](c4ccccc4)NC(=O)C[C@@H](OC)OC[C@H]3c3ccccc3)cc2)[C@H](c2ccccc2)CO[C@H](OC)CC(=O)N[C@H](c2ccccc2)CO1,> 10,> 10,> 10,> 10,12,14,31,25,8,21,17,15,18,0,,,,,
CO[C@H]1CC(=O)N[C@H](c2ccccc2)CO[C@H](OC)CCN(Cc2ccc(CN3CC[C@@H](OC)OC[C@@H](c4ccccc4)NC(=O)C[C@H](OC)OC[C@H]3c3ccccc3)cc2)[C@H](c2ccccc2)CO1,> 7.8,7.8,8.65,> 10,47,27,54,45,14,47,33,51,38,27,10,10,10,10,10
CO[C@H]1CCN(Cc2ccc(CN3CCO[C@H](OC)CC(=O)NCCO[C@@H](OC)CC3)cc2)CCO[C@H](OC)CC(=O)NCCO1 (relative stereo),> 100,> 100,> 100,> 100,0,0,10,13,2,7,0,0,0,4,,,,,
c1cc(CN2CCCNCCNCCCNCC2)ccc1CN1CCCNCCNCCCNCC1 [PLERIXAFOR],0.41,6.5,0.32,> 5,,,,,,,,,,,,,,,
